Published values pooled from the literature.
Compare with care: the assays were run in different laboratories.
Target: Tyrosine-protein kinase Fgr (FGR, Homo sapiens, UniProt P09769)

C[C@H](c1cccc(C#N)c1)n1cc(Cl)cc(C(N)=O)c1=N — remaining binding (cell-free assay; competition with immobilised ligand; 1 µM): 80%
C[C@H]1CCN(c2nccc(-c3cnn4ncccc34)n2)C1 — remaining binding (binding; 1 µM): 100%
FC(F)(F)Oc1cccc(-c2cnc3ccc(-c4ccncc4)nn23)c1 — remaining binding (cell-free assay; competition with immobilised ligand; 5 µM): 69%
Cc1cnn2ncc(-c3ccnc(N(C)C)n3)c2c1 — remaining binding (binding; 1 µM): 100%
CCN1CCN(Cc2ccc(C(=O)Nc3ccc(C)c(Oc4ccc5c(c4)CC(=O)N5)c3)cc2C(F)(F)F)CC1 — remaining binding (binding; competition with immobilised ligand; 1 µM): 68%
CN(C)CC#Cc1ccc(OCCCc2sc(N3CCc4cccc(C(=O)Nc5nc6ccccc6s5)c4C3)nc2C(=O)O)c(F)c1 — remaining binding (cell-free assay; competition with immobilised ligand; 1 µM): 100%
Nc1ncc2c(n1)-c1c([nH]c3ccc(C#CC4CC4)cc13)CCCC2 — remaining binding (binding; competition with immobilised ligand; 1 µM): 100%
CCS(=O)(=O)c1cc2cc(C[C@](O)(CC(C)(C)c3ccc(F)cc3C(N)=O)C(F)(F)F)[nH]c2cn1 — remaining binding (cell-free assay; competition with immobilised ligand; 1 µM): 100%
COc1ccnn2ncc(-c3ccnc(N(C)C)n3)c12 — remaining binding (binding; 1 µM): 76%
Cc1cnc(Nc2ccc(C(=O)N3CCC(N4CCCC4)CC3)cc2)nc1-c1cc2ccccc2s1 — remaining binding (cell-free assay; competition with immobilised ligand; 1 µM): 53%
CC(=O)Nc1c(C(C)=O)c(=O)n(C)c2nc(-c3ccc(Cl)cc3Cl)c(-c3ccc(Cl)cc3)cc12 — remaining binding (cell-free assay; competition with immobilised ligand; 1 µM): 100%
c1cncc(-c2cccc(Nc3nccc(NC4CCCCC4)n3)c2)c1 — remaining binding (binding; competition with immobilised ligand; 10 µM): 14%
O=C(Nc1c[nH]nc1C(=O)NC1CCNCC1)c1cc(F)cc(F)c1 — remaining binding (binding; competition with immobilised ligand; 1 µM): 100%
CCC(=N\O)/C(C)=C/c1ccc(F)cc1 — remaining binding (cell-free assay; competition with immobilised ligand; 1 µM): 67%
O=C(c1ccc(Nc2ncc(Cl)c(-c3ccc(Cl)s3)n2)cc1)N1CCC(N2CCCC2)CC1 — remaining binding (cell-free assay; competition with immobilised ligand; 1 µM): 96%
F[C@@H]1CCN(c2nccc(-c3cnn4ncccc34)n2)C1 — remaining binding (binding; 1 µM): 81%
COCCOc1nc(-c2ccc(Cl)nc2)nc2c1CN(C(=O)c1ncn3ccccc13)CC2 — remaining binding (cell-free assay; competition with immobilised ligand; 0.1 µM): 100%
CN(C)c1nccc(-c2cnc3ncccn23)n1 — remaining binding (binding; 1 µM): 100%
O=C(c1ccc(Nc2nccc(-c3cc4ccccc4s3)n2)cc1)N1CCC(N2CCCC2)CC1 — remaining binding (cell-free assay; competition with immobilised ligand; 1 µM): 93%
N[C@@H]1CCN(c2nccc(-c3cnn4ncccc34)n2)C1 — remaining binding (binding; 1 µM): 100%
COc1cnc(Nc2cccc(S(N)(=O)=O)c2)nc1N1CCN(c2ccccc2)C(=O)C1 — remaining binding (binding; competition with immobilised ligand; 1 µM): 100%
